One compound from article PMC5974556 (ChemistryOpen, 2018) can be followed below.

The nature of data set [1]: Ferric reducing antioxidant power. Conditions: chemical antioxidant capacity, n=3. The method, boiled down:
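FRAP reagent made from acetate buffer, TPTZ in ethanol and FeCl3·6H2O in dilute HCl, mixed 10:1:1, with TPTZ and iron solutions fresh daily. Sample mixed with reagent 1:9, absorbance read at 593 nm after 4 min. Values expressed as Trolox equivalents by linear regression on a Trolox standard curve; α-tocopherol positive control.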

The subject of data set [2] is Caco‐2 cells. As to the kind of experiment: Protein content. Format: cell-based. Conditions: Homo sapiens, Caco-2, 72 h, read-out: Caco‐2 IC50 SRB. The gist of the method: (§1)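 Seeded 2×10^4 cells per well for 24 h, then treated with or without test compound for three days, in triplicate. Fixed with 50% TCA for 1 h at 4 °C, washed and dried. Stained 30 min at 4 °C with 0.4% sulforhodamine B in 1% acetic acid, rinsed with 1% acetic acid. Dye redissolved in Tris buffer, absorbance read at 490 nm. Doxorubicin control; MTT and SRB data pooled, mean ± SD, n≥6.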

Data set [3] deals with EA.hy926 cells. As to the kind of experiment: Intracellular ROS. Format: cell-based. Conditions: Homo sapiens. The method, boiled down: (§2)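 Cells grown in DMEM+glutamax with 1% NEAA, 1% P/S and 10% FBS at 37 °C, 10% CO2. Seeded at 2×10^4 cells/well for 24 h, then confluent cells were exposed to test compound at 1 or 10 µM in serum-free medium, with NAC as control. Cells were washed, loaded with DCFH-DA for 30 min, then kept 1 h in phenol red-free DMEM. Fluorescence read at ex 485/em 535 nm, normalised to same-well SRB protein (490 nm) and given as % of untreated cells. Mean ± SD, n≥3; two-tailed t-test with unequal variances.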

Data set [4] has as its system EA.hy926 cells. As to the kind of experiment: Mitochondria activity. The conditions noted are these: Homo sapiens, EA.hy 926, 72 h, read-out: EA.hy926 IC50 MTT. Format: cell-based. The method, boiled down: (§3)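 Cells kept in DMEM+glutamax with 1% NEAA, 1% P/S and 10% FBS at 37 °C, 10% CO2. Seeded 2×10^4 per well for 24 h, then exposed 72 h to test compound at various concentrations in serum-free medium, in triplicate. MTT (5 mg/mL in PBS) added for 2 h, formazan dissolved in DMSO, read at 570 nm. IC50 from % survival; doxorubicin control; MTT and SRB data pooled, mean ± SD, n≥6.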

Data set [5] concerns EA.hy926 cells. The data set is described as follows: Protein content. The conditions noted are these: Homo sapiens, EA.hy 926, 72 h, read-out: EA.hy926 IC50 SRB. Type of data set: cell-based. The gist of the method: as §1
A short description of data set [6]: Water solubility, shake flask method in 0.1 M phosphate buffer pH 6.8. Format: physicochemical. The conditions noted are these: 37 °C, pH 6.8, aqueous buffer, thermodynamic from solid. The method, boiled down: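 Excess solid added to 1 mL sodium phosphate buffer, pH 6.8. Two conditions: 90 min sonication at 37 °C, or 30 min sonication at 37 °C, 23 h shaking at 300 rpm, then 30 min sonication. Centrifuged 14000 rpm for 5 min, filtered (0.2 µm) at 37 °C and diluted in DMSO. Quantified by LC at maximum absorbance against standard curves; independent triplicates.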

For data set [7], the system named is Caco‐2 cells. As to the kind of experiment: Mitochondria activity. Conditions: Homo sapiens, Caco-2, 72 h, read-out: Caco‐2 IC50 MTT. Format: cell-based. The method, boiled down: as §3
In data set [8] the test system is HepG2 cells. As to the kind of experiment: Intracellular ROS. The conditions noted are these: Homo sapiens. Type of data set: cell-based. The method, boiled down: as §2
Data set [9] deals with HepG2 cells. The data set is described as follows: Mitochondria activity. Format: cell-based. Conditions: Homo sapiens, HepG2, 72 h, read-out: HepG2 IC50 MTT. The gist of the method:
as §3

Data set [10] deals with Caco‐2 cells. As to the kind of experiment: Intracellular ROS. Type of data set: cell-based, human. Conditions: protein content normalization, mean±SD, n≥3. The method, boiled down:
as §2

Data set [11] has as its system HT‐29 cells. The data set is described as follows: Protein content. Type of data set: cell-based. Conditions: Homo sapiens, HT-29, 72 h, read-out: HT‐29 IC50 SRB. The method, boiled down:
as §1

The subject of data set [12] is HT‐29 cells. As to the kind of experiment: Intracellular ROS. Format: cell-based. The conditions noted are these: Homo sapiens. The gist of the method:
as §2

Data set [13] concerns HepG2 cells. The data set is described as follows: Protein content. Format: cell-based. The conditions noted are these: Homo sapiens, HepG2, 72 h, read-out: HepG2 IC50 SRB. The gist of the method:
as §1

Data set [14] can be described thus: DPPH radical‐scavenging activity assay. Conditions: result in words. The method, boiled down:
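DPPH diluted to 200 µM in MeOH and mixed with an equal volume of test compound in MeOH at various concentrations. Incubated 30 min in the dark at 30 °C, absorbance read at 515 nm. % inhibition corrected for sample absorbance without DPPH. EC50 from fit to the linear part of the curve. Trolox reference; at least three independent experiments.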

The test system of data set [15] is HT‐29 cells. As to the kind of experiment: Mitochondria activity. Conditions: Homo sapiens, HT-29, 72 h, read-out: HT‐29 IC50 MTT. Type of data set: cell-based. The gist of the method:
as §3

≈ marks a conversion by molar mass, not a printed value. Marks after values point to notes of the source that are not given here.

As to `O=C(/C=C(O)/C=C/c1cccnc1)/C=C/c1cccnc1` [compound 2, (1E,4Z,6E)‐5‐Hydroxy‐1,7‐di(pyridin‐3‐yl)hepta‐1,4,6‐trien‐3‐one], in data set [1], the FRAP came out at 0.03 Trolox equiv per μM. In addition, the IC50 (commonly the concentration that gives 50% inhibition) stood at 7.3 ± 3.1 µM in the data set on Caco‐2 cells [2]; 7.9 ± 1.9 µM in the data set with EA.hy926 cells [4]; 11.2 ± 2.8 µM with EA.hy926 cells [5]; 6.9 ± 2.5 µM in the data set with Caco‐2 cells [7]; 8.3 ± 0.7 µM with HepG2 cells [9]; 6.1 ± 3.4 µM in the data set with HT‐29 cells [11]. Besides, the IC50 with HepG2 cells [13] is 10 ± 1.6 µM; in the data set with HT‐29 cells [15] it was 8.2 ± 0.8 µM. In addition, the activity at 1 µM with EA.hy926 cells [3] (EA.hy 926, read-out: Intracellular ROS, percentage compared to the untreated control cells (ROS/SRB), EA.hy926, 1 μM) was found to be 112 ± 1.6%; in the data set with HepG2 cells [8] (HepG2, read-out: Intracellular ROS, percentage compared to the untreated control cells (ROS/SRB), HepG2, 1 μM), 99 ± 4.6%; with HT‐29 cells [12] (HT-29, read-out: Intracellular ROS, percentage compared to the untreated control cells (ROS/SRB), HT‐29, 1 μM), 94 ± 4%. Also, the activity at 10 µM came out at 116 ± 3.3% in the data set with EA.hy926 cells [3] (EA.hy 926, read-out: Intracellular ROS, percentage compared to the untreated control cells (ROS/SRB), EA.hy926, 10 μM); 90.4 ± 11.9% with HepG2 cells [8] (HepG2, read-out: Intracellular ROS, percentage compared to the untreated control cells (ROS/SRB), HepG2, 10 μM); 127 ± 7.9% in the data set with HT‐29 cells [12] (HT-29, read-out: Intracellular ROS, percentage compared to the untreated control cells (ROS/SRB), HT‐29, 10 μM). Further, the concentration in solution in data set [6] (solubility at 90 min) was 12.4 ± 0.2 µM (≈ 3.45 µg/mL). The solubility (commonly how much of the substance goes into solution per volume) at 24 h in data set [6] worked out at 9.2 ± 0.1 µM (≈ 2.56 µg/mL). For the same compound, the “Intracellular ROS, percentage compared to the untreated control cells (ROS/SRB), Caco‐2, 1 μM” value with Caco‐2 cells [10] (1 μM) came to 104.8±15.1%. The “Intracellular ROS, percentage compared to the untreated control cells (ROS/SRB), Caco‐2, 10 μM” value in the data set on Caco‐2 cells [10] (10 μM) was 142.7±11.9^[b] %. Also, the “DPPH radical‐scavenging activity” value in [14] is “no activity”.
